What was measured:
[1] = system: Human immunodeficiency virus 1; assay: Antiviral activity against HIV1 JRFL infected in human PHA-PBM cells after 7 days by MTT assay; format: functional, organism-based; conditions: Human immunodeficiency virus 1, JRFL, PBMC, 168 h
[2] = system: Human immunodeficiency virus 2; assay: Antiviral activity against HIV2 EHO infected in human MT2 cells after 7 days by MTT assay; format: functional, organism-based; conditions: Human immunodeficiency virus 2, EHO, MT2, 168 h
[3] = system: Human immunodeficiency virus 2; assay: Antiviral activity against HIV2 ROD infected in human MT2 cells after 7 days by MTT assay; format: functional, organism-based; conditions: Human immunodeficiency virus 2, ISOLATE ROD, MT2, 168 h
[4] = system: Human immunodeficiency virus 1; assay: Ratio of EC50 for ritonavir to compound against HIV1 NL4-3 harboring V82I mutation in protease encoding region infected in human […] cells; format: functional
[5] = system: Human immunodeficiency virus 1; assay: Ratio of EC50 for amprenavir to compound against HIV1 NL4-3 harboring L10F/M46I/I47V/V82I/I85V mutation in protease encoding region infected in human […] cells; format: functional
[6] = system: Human immunodeficiency virus 1; assay: Antiviral activity against HIV1 NL4-3 harboring L10F mutation in protease encoding region infected in human […] cells assessed as inhibition of p24 Gag protein production by ELISA; format: functional, organism-based; conditions: Human immunodeficiency virus 1, NL4-3
Method in brief: (§1)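 Protease PCR fragments (ApaI/SmaI) were cloned into pHIV-1NLSma, and virions were harvested from transfected 293T cells over 48 h. MT-4 target cells (10^5/ml) were infected with 100 TCID50s, with or without drug, at 37°C. Day-7 supernatant p24 Gag was read by chemiluminescent enzyme immunoassay.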

[7] = system: Human immunodeficiency virus 1; assay: Antiviral activity against HIV1 NL4-3 harboring L33F mutation in protease encoding region infected in human […] cells assessed as inhibition of p24 Gag protein production by ELISA; format: functional, organism-based; conditions: Human immunodeficiency virus 1, NL4-3; method in brief: as §1
[8] = system: Human immunodeficiency virus 1; assay: Antiviral activity against HIV1 NL4-3 harboring I47V mutation in protease encoding region infected in human […] cells assessed as inhibition of p24 Gag protein production by ELISA; format: functional, organism-based; conditions: Human immunodeficiency virus 1, NL4-3; method in brief: as §1
[9] = system: Human immunodeficiency virus 1; assay: Antiviral activity against HIV1 NL4-3 harboring Q58E mutation in protease encoding region infected in human […] cells assessed as inhibition of p24 Gag protein production by ELISA; format: functional, organism-based; conditions: Human immunodeficiency virus 1, NL4-3; method in brief: as §1
[10] = system: Human immunodeficiency virus 1; assay: Antiviral activity against HIV1 NL4-3 harboring V82I mutation in protease encoding region infected in human […] cells assessed as inhibition of p24 Gag protein production by ELISA; format: functional, organism-based; conditions: Human immunodeficiency virus 1, NL4-3; method in brief: as §1
[11] = system: Human immunodeficiency virus 1; assay: Antiviral activity against HIV1 NL4-3 harboring M46I/I47V mutation in protease encoding region infected in human […] cells assessed as inhibition of p24 Gag protein production by ELISA; format: functional, organism-based; conditions: Human immunodeficiency virus 1, NL4-3; method in brief: as §1
[12] = system: Human immunodeficiency virus 1; assay: Antiviral activity against HIV1 NL4-3 harboring V82I/I85V mutation in protease encoding region infected in human […] cells assessed as inhibition of p24 Gag protein production by ELISA; format: functional, organism-based; conditions: Human immunodeficiency virus 1, NL4-3; method in brief: as §1
[13] = system: Human immunodeficiency virus 1; assay: Antiviral activity against HIV1 NL4-3 harboring D30N mutation in protease encoding region infected in human […] cells assessed as inhibition of p24 Gag protein production by ELISA; format: functional, organism-based; conditions: Human immunodeficiency virus 1, NL4-3; method in brief: as §1
[14] = system: Human immunodeficiency virus 1; assay: Antiviral activity against HIV1 NL4-3 harboring I50V mutation in protease encoding region infected in human […] cells assessed as inhibition of p24 Gag protein production by ELISA; format: functional, organism-based; conditions: Human immunodeficiency virus 1, NL4-3; method in brief: as §1
[15] = system: Human immunodeficiency virus 1; assay: Ratio of EC50 for HIV1 NL4-3 harboring L33F mutation in protease encoding region infected in human […] cells to EC50 for HIV1 NL4-3 infected in human MT4 cells; format: functional
[16] = system: Human immunodeficiency virus 1; assay: Ratio of EC50 for HIV1 NL4-3 harboring Q58E mutation in protease encoding region infected in human […] cells to EC50 for HIV1 NL4-3 infected in human MT4 cells; format: functional
[17] = system: Human immunodeficiency virus 1; assay: Ratio of EC50 for HIV1 NL4-3 harboring I84V mutation in protease encoding region infected in human […] cells to EC50 for HIV1 NL4-3 infected in human MT4 cells; format: functional
[18] = system: Human immunodeficiency virus 1; assay: Ratio of EC50 for HIV1 NL4-3 harboring G48V mutation in protease encoding region infected in human […] cells to EC50 for HIV1 NL4-3 infected in human MT4 cells; format: functional
[19] = system: Human immunodeficiency virus 1; assay: Ratio of EC50 for ritonavir to compound against HIV1 NL4-3 harboring M46I mutation in protease encoding region infected in human […] cells; format: functional
[20] = system: Human immunodeficiency virus 1; assay: Ratio of EC50 for amprenavir to compound against HIV1 NL4-3 harboring I47V mutation in protease encoding region infected in human […] cells; format: functional

COc1ccc(S(=O)(=O)N(C[C@@H]2CCC(=O)N2)C[C@@H](O)[C@H](Cc2ccccc2)NC(=O)O[C@@H]2C[C@@H]3CCO[C@@H]3C2)cc1
EC50 [1]: 0.015 µM
EC50 [2]: 0.6 µM
EC50 [3]: 0.6 µM
Ratio EC50 [4]: 1.5
Ratio EC50 [5]: 10
EC50 [6]: 0.037 µM
EC50 [7]: 0.028 µM
EC50 [8]: 0.037 µM
EC50 [9]: 0.033 µM
EC50 [10]: 0.035 µM
EC50 [11]: 0.073 µM
EC50 [12]: 0.035 µM
EC50 [13]: 0.02 µM
EC50 [14]: 0.015 µM
Ratio EC50 [15]: 1.2
Ratio EC50 [16]: 1.4
Ratio EC50 [17]: 1.3
Ratio EC50 [18]: 1.7
Ratio EC50 [19]: 1.2
Ratio EC50 [20]: 1.2

From ChEMBL document CHEMBL1649117, “GRL-02031, a novel nonpeptidic protease inhibitor (PI) containing a stereochemically defined fused cyclopentanyltetrahydrofuran potent against multi-PI-resistant human immunodeficiency virus type 1 in vitro” (Antimicrob Agents Chemother, 2009)
